In ChEMBL document CHEMBL1155165, “SB-431542, a transforming growth factor beta inhibitor, impairs Trypanosoma cruzi infection in cardiomyocytes and parasite cycle completion” (2007):
Active and inactive are the calls of the source. The calls are words filed in the database; no cut-off is given here.

Experiments:
[1] = system: Trypanosoma cruzi; test: Antitrypanosomal activity against Trypanosoma cruzi Y in mouse cardiomyocytes assessed as induction of parasite apoptosis at 10 uM after 72 hrs postinfection by TUNEL method; format: functional
How it was run: (§1)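 Y strain-infected cardiomyocytes were kept with or without 10 μM inhibitor, grown on coverslips. They were fixed in 4% paraformaldehyde for 20 min at 4°C and permeabilized with 0.1% Triton X-100 in 0.1% sodium citrate for 2 min at 4°C. TUNEL labelling ran 60 min at 37°C, followed by DAPI counterstain. The percentage of TUNEL-positive parasites was scored at 72 and 96 h postinfection by epifluorescence.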

[2] = system: Trypanosoma cruzi; test: Antitrypanosomal activity against Trypanosoma cruzi Y in mouse cardiomyocytes assessed as number of trypomastigote release at 10 uM after 96 hrs; format: functional
How it was run: (§2)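 Cardiomyocytes were infected with Y strain trypomastigotes (10:1 parasite:host) and kept with or without 10 μM inhibitor throughout. Parasites released at 96 h postinfection were counted and reported as 10^4. Trypomastigotes were scored separately from nontrypomastigote forms (amastigotes plus epimastigote-like forms).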

[3] = system: Trypanosoma cruzi; test: Antitrypanosomal activity against Trypanosoma cruzi Y in mouse cardiomyocytes assessed as number of intracellular parasites per infected cell at 10 uM after 96 hrs postinfection by Giemsa staining; format: functional
How it was run: (§3)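 Primary mouse embryo cardiomyocytes were seeded at 1 × 10^5 cells/well for 24 h at 37°C in 5% CO2. Cells were pretreated for 1 h with 10 μM inhibitor or vehicle, and treatment was kept throughout. They were infected with Y strain trypomastigotes at 10:1 parasite:host. At 24, 48, 72 and 96 h postinfection cells were Bouin-fixed and Giemsa-stained. Parasites per infected cell were counted over 400 cells on two coverslips. Mean ± SD of three experiments.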

[4] = system: Trypanosoma cruzi; test: Antitrypanosomal activity against Trypanosoma cruzi Y in mouse cardiomyocytes assessed as number of intracellular parasites per infected cell at 10 uM after 72 hrs postinfection by Giemsa staining; format: functional; how it was run: as §3
[5] = system: Trypanosoma cruzi; test: Antitrypanosomal activity against Trypanosoma cruzi Y in mouse cardiomyocytes assessed as number of intracellular parasites per infected cell at 10 uM after 24 hrs postinfection by Giemsa staining; format: functional; how it was run: as §3
[6] = system: Cardiomyocyte; test: Inhibition of TGF-beta-1-induced Smad2 phosphorylation in mouse embryo cardiomyocytes at 10 uM by immunoblot; format: functional, cell-based
How it was run: (§4)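 Mouse embryo cardiomyocytes were pretreated for 1 h with or without 10 μM inhibitor. They were then given 2 ng/ml TGF-β1 or T. cruzi Dm28c for 1 h. Cells were lysed in RIPA buffer, pH 8.0, and 20 μg lysate was run on 12% SDS-PAGE. Blots were probed for phospho-Smad2, with α-tubulin as loading control.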

[7] = system: Trypanosoma cruzi; test: Antitrypanosomal activity against Trypanosoma cruzi Y in mouse cardiomyocytes assessed as induction of parasite apoptosis at 10 uM after 96 hrs postinfection by TUNEL method; format: functional; how it was run: as §1
[8] = system: Trypanosoma cruzi; test: Antitrypanosomal activity against Trypanosoma cruzi Y in mouse cardiomyocytes assessed as number of intracellular parasites per infected cell at 10 uM after 48 hrs postinfection by Giemsa staining; format: functional; how it was run: as §3
[9] = system: Trypanosoma cruzi; test: Inhibition of Trypanosoma cruzi Y infection-induced TGFbeta signaling in mink C32 cells at 10 uM by luciferase based assay; format: functional, organism-based
How it was run: (§5)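 C32 cells are Mv1Lu mink lung cells stably carrying a PAI promoter-luciferase reporter. Cells were plated at 1 × 10^5/well in 5% FCS and switched to 0.1% FCS after 3 h. They were stimulated with TGF-β1 2 ng/ml or live Y strain trypomastigotes, 1 × 10^6 to 4 × 10^6 parasites, with or without 10 μM inhibitor. Luciferase (RLU) was read after 20 h. Mean ± SD of three experiments.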

[10] = system: Trypanosoma cruzi; test: Antitrypanosomal activity against Trypanosoma cruzi Y in mouse cardiomyocytes assessed as reduction of intracellular amastigotes at 10 uM by Giemsa staining; format: functional, organism-based; how it was run: as §3
[11] = system: Trypanosoma cruzi; test: Inhibition of invasion of Trypanosoma cruzi Y in mouse embryo cardiomyocytes assessed as pathogen infection at 10 uM for 1 hr measured at 4 hrs postinfection; format: functional, organism-based
How it was run: (§6)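 Mouse embryo cardiomyocytes were pretreated for 1 h with 10 μM inhibitor or left untreated. They were infected with Dm28c or Y strain trypomastigotes at 10:1 parasite:host. Cells were fixed at 4 h postinfection and Giemsa-stained. The percentage of infected cells was counted over 400 cells per slide on two coverslips. Control and treated cells were compared by t test.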

[12] = system: Trypanosoma cruzi; test: Inhibition of Trypanosoma cruzi Dm28C infection-induced Smad2 phosphorylation in mouse embryo cardiomyocytes at 10 uM by immunoblot; format: functional, organism-based; how it was run: as §4
[13] = system: Trypanosoma cruzi; test: Antitrypanosomal activity against Trypanosoma cruzi Y in mouse cardiomyocytes assessed as inhibition of trypomastigote release at 10 uM after 96 hrs; format: functional, organism-based; how it was run: as §2
[14] = system: Trypanosoma cruzi; test: Inhibition of invasion of Trypanosoma cruzi Dm28C in mouse embryo cardiomyocytes assessed as pathogen infection at 10 uM for 1 hr measured at 4 hrs postinfection; format: functional, organism-based; how it was run: as §6
[15] = system: Trypanosoma cruzi; test: Antitrypanosomal activity against Trypanosoma cruzi Y in mouse cardiomyocytes assessed as number of nontrypomastigote release at 10 uM after 96 hrs; format: functional; how it was run: as §2
[16] = system: C32; test: Inhibition of TGFbeta signaling in mink C32 cells at 10 uM by luciferase based assay; format: functional, cell-based; conditions: Neovison vison; how it was run: as §5

NC(=O)c1ccc(-c2nc(-c3ccccn3)c(-c3ccc4c(c3)OCO4)[nH]2)cc1 [SB-431542]
Activity [1]: 47.9% | Activity [2]: 19 | Activity [3]: 58 | Activity [4]: 38 | Activity [5]: 1.4 | Activity [6]: Active | Activity [7]: 26.5% | Activity [8]: 4.4 | Activity [9]: Active | Activity [10]: Active | Activity [11]: Active | Activity [12]: Active | Activity [13]: Active | Activity [14]: Active | Activity [15]: 53 | Activity [16]: Active
